Consider 53 compounds from PubChem BioAssay AID602422 (The Scripps Research Institute Molecular Screening Center, 2012).

The structures appear in SMILES notation. “And” between values parts separate entries of the source, which are not always exact repeats. Identical values can stand only once. The source made the active and inactive calls.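 Rule for the calls: active = remaining nuclease activity at or below 52% of the solvent-only control at any tested dose; inactive = above 52% at every tested dose.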

The subject of this assay is ATP-dependent helicase/nuclease AddAB (Helicobacter pylori 26695). Description: remaining H. pylori AddAB nuclease activity – biochemical, radioactivity, purified enzyme, 100 µM, powder samples, late-stage follow-up (AID 602422). The note with it: [3H]-dsDNA TCA-soluble nuclease assay, at 100 µM, active compounds read low. The method in brief: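 assay system = purified AddAB helicase-nuclease enzyme | medium = Tris-HCl pH 8.5, MgCl2, ATP | probe or stimulus = [3H] T7 dsDNA, 2 µg/mL | compound = nominal 100 µM, 5% DMSO | times = 20 min reaction, 37 °C | detection = scintillation counting of acid (TCA)-soluble radioactive DNA product | read-out basis = percent nuclease activity versus DMSO control, minus enzyme-free background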
For `Nc1c(NC(=O)c2ccc([N+](=O)[O-])o2)sc2c1CCCC2`, the remaining nuclease activity is 116% (inactive).

As for `CC1(C)Cc2c(sc(NC(=O)c3ccco3)c2C#N)CO1`, the remaining nuclease activity is 69% (inactive).

In the case of `CCn1cc(C(=O)O)c(=O)c2cnc(N3CCN(C(=S)Nc4ccccc4F)CC3)nc21`, the remaining nuclease activity is 74% (inactive).

For `CNC(=O)c1c(NC(=O)c2nc(SCc3ccccc3)ncc2Cl)sc2c1CCCC2`, the remaining nuclease activity was 21%.

With `CCn1cc(C(=O)O)c(=O)c2cnc(N3CCN(C(=S)NC4CC5CCC4C5)CC3)nc21` (stereo not drawn), the remaining nuclease activity was 6%.

`CCn1cc(C(=O)O)c(=O)c2cnc(N3CCN(C(=S)Nc4ccccc4C)CC3)nc21`: the remaining nuclease activity was 81% (inactive).

Regarding `CCn1cc(C(=O)O)c(=O)c2cc(F)c(N3CCN(C(=S)Nc4cccc(C(F)(F)F)c4)CC3)cc21`, the remaining nuclease activity was 9%.

Turning to `CSc1ncc(Cl)c(C(=O)Nc2sc3c(c2C#N)CCC(C)C3)n1` (stereo not drawn), the remaining nuclease activity was 100% (inactive).

On to `N#Cc1c(NC(=O)c2cc(-c3ccccc3)on2)sc2c1CCCC2`, for which the remaining nuclease activity was 42%.

In the case of `Cn1nccc1C(=O)Nc1sc2c(c1C#N)CCCC2`, the remaining nuclease activity is 71% (inactive).

For `CCn1cc(C(=O)O)c(=O)c2cnc(N3CCN(C(=S)Nc4ccc5c(c4)OCCO5)CC3)nc21`, the remaining nuclease activity was 62% (inactive).

Take `CC1CCc2c(sc(NC(=O)c3cccs3)c2C#N)C1` (stereo not drawn): the remaining nuclease activity was 92% (inactive).

`N#Cc1c(NC(=O)c2cnccn2)sc2c1CCCC2`: the remaining nuclease activity is 10% and 36%.

For `COC(=O)c1c(-c2ccccc2)csc1NC(=O)c1cnccn1`, the remaining nuclease activity was 31%.

`CCn1cc(C(=O)O)c(=O)c2cnc(N3CCN(C(=S)NC(=O)c4cccc(C)c4)CC3)nc21`: the remaining nuclease activity was 95% (inactive).

Consider `Cc1ccc(C(=O)Nc2sc3c(c2C#N)CCCCC3)o1`, for which the remaining nuclease activity is 72% (inactive).

In the case of `CCn1cc(C(=O)O)c(=O)c2cnc(N3CCN(C(=O)Nc4ccccc4)CC3)nc21`, the remaining nuclease activity was 92% (inactive).

Consider `COC(=O)c1c(-c2cccc(C)c2)csc1NC(=O)c1cnccn1`, for which the remaining nuclease activity is 88% (inactive).

Take `N#Cc1c(NC(=O)c2cccc(F)c2)sc2c1CCCC2`: the remaining nuclease activity was 65% (inactive).

As to `COC(=O)c1c(NC(=O)c2cnccn2)sc2c1CCCC2`, the remaining nuclease activity was 93% (inactive).

In the case of `CCn1cc(C(=O)O)c(=O)c2cnc(N3CCN(C(=S)Nc4cccc(C(F)(F)F)c4)CC3)nc21`, the remaining nuclease activity is 8%.

With `N#Cc1c(NC(=O)c2ccc(-c3ccccc3[N+](=O)[O-])o2)sc2c1CCCC2`, the remaining nuclease activity was 73% (inactive).

In the case of `CCn1cc(C(=O)O)c(=O)c2cnc(N3CCN(C(=S)Nc4ccccc4Cl)CC3)nc21`, the remaining nuclease activity is 74% (inactive).

As to `CCn1cc(C(=O)O)c(=O)c2cnc(N3CCN(C(=S)Nc4ccc(F)cc4)CC3)nc21`, the remaining nuclease activity was 43%.

Consider `CCC(C)(C)C1CCc2c(sc(NC(=O)c3cnccn3)c2C#N)C1` (stereo not drawn), for which the remaining nuclease activity was 103% (inactive).

As for `N#Cc1c(NC(=O)c2ccc([N+](=O)[O-])o2)sc2c1CCCC2`, the remaining nuclease activity is 92% (inactive).

Take `N#Cc1c(NC(=O)c2ccccc2C(=O)O)sc2c1CCCC2`: the remaining nuclease activity was 55% (inactive).

Consider `Cc1sc(NC(=O)c2cnccn2)c(C(=O)OC(C)C)c1-c1ccccc1`, for which the remaining nuclease activity is 33%.

In the case of `CCn1cc(C(=O)O)c(=O)c2cnc(N3CCNCC3)nc21`, the remaining nuclease activity is 103% (inactive).

`N#Cc1c(NC(=O)c2ccccc2)sc2c1CCC2`: the remaining nuclease activity was 111% (inactive).

For `CCn1cc(C(=O)O)c(=O)c2cnc(N3CCN(C(=S)Nc4ccccc4C(F)(F)F)CC3)nc21`, the remaining nuclease activity was 90% (inactive).

Turning to `CSc1ncc(Cl)c(C(=O)Nc2sc3c(c2C(=O)NC2CCS(=O)(=O)C2)CCC(C)C3)n1` (stereo not drawn), the remaining nuclease activity was 77% (inactive).

Turning to `CCn1cc(C(=O)O)c(=O)c2cnc(N3CCN(C(=S)NCc4ccccc4)CC3)nc21`, the remaining nuclease activity was 55% (inactive).

On to `CCn1cc(C(=O)O)c(=O)c2cnc(N3CCN(C(=S)NC(=O)c4ccco4)CC3)nc21`, for which the remaining nuclease activity is 89% (inactive).

Consider `CCn1cc(C(=O)O)c(=O)c2cnc(N3CCN(C(=S)NC(=O)c4cccnc4)CC3)nc21`, for which the remaining nuclease activity was 101% (inactive).

As to `CCn1cc(C(=O)O)c(=O)c2cc(F)c(N3CCN(C(=S)Nc4ccccc4C(F)(F)F)CC3)cc21`, the remaining nuclease activity is 51%.

`CCn1cc(C(=O)O)c(=O)c2cnc(N3CCN(C(=S)Nc4ccc(Cl)cc4)CC3)nc21`: the remaining nuclease activity was 19%.

`C=CCNC(=S)N1CCN(c2ncc3c(=O)c(C(=O)O)cn(CC)c3n2)CC1`: the remaining nuclease activity was 93% (inactive).

Consider `N#Cc1c(NC(=O)c2cnccn2)sc2c1CCCCCC2`, for which the remaining nuclease activity is 70% (inactive).

In the case of `CC1CCc2c(sc(NC(=O)c3cnccn3)c2C#N)C1` (stereo not drawn), the remaining nuclease activity was 91% (inactive).

Regarding `CCn1cc(C(=O)O)c(=O)c2cnc(N3CCN(C(=S)Nc4ccccc4)CC3)nc21`, the remaining nuclease activity was 83% (inactive).

Consider `Cc1ccc(C(=O)Nc2sc3c(c2C#N)CCC3)o1`, for which the remaining nuclease activity was 98% (inactive).

With `CC1CCc2c(sc(NC(=O)c3ccc([N+](=O)[O-])o3)c2C#N)C1` (stereo not drawn), the remaining nuclease activity was 89% (inactive).

As for `CCn1cc(C(=O)O)c(=O)c2cnc(N3CCN(C(=S)NC(=O)c4ccccc4Cl)CC3)nc21`, the remaining nuclease activity was 93% (inactive).

On to `NC(=O)c1c(NC(=O)c2cnccn2)sc2c1CCCC2`, for which the remaining nuclease activity is 87% (inactive).

As to `CCn1cc(C(=O)O)c(=O)c2cnc(N3CCN(C(=S)NC(C)c4ccccc4)CC3)nc21` (stereo not drawn), the remaining nuclease activity is 13%.

For `CCn1cc(C(=O)O)c(=O)c2cnc(N3CCN(C(=S)NC)CC3)nc21`, the remaining nuclease activity was 101% (inactive).

Regarding `CCn1cc(C(=O)O)c(=O)c2cnc(N3CCN(C(=S)Nc4ccc5c(c4)OCO5)CC3)nc21`, the remaining nuclease activity was 46%.

Consider `Cc1sc(NC(=O)c2ccc(Br)o2)c(C#N)c1C`, for which the remaining nuclease activity is 40%.

Regarding `N#Cc1c(NC(=O)C2CC=CCC2C(=O)O)sc2c1CCC2` (stereo not drawn), the remaining nuclease activity was 92% (inactive).

On to `CC1CCc2c(sc(NC(=O)c3ccc([N+](=O)[O-])o3)c2N)C1` (stereo not drawn), for which the remaining nuclease activity is 128% (inactive).

Regarding `CCn1cc(C(=O)O)c(=O)c2cnc(N3CCN(C(=S)Nc4ccccc4OC)CC3)nc21`, the remaining nuclease activity is 68% (inactive).

Consider `N#Cc1c(NC(=O)c2ccco2)sc2c1CCC2`, for which the remaining nuclease activity was 41%.
